An excerpt weighted towards active compounds, which were near 4.3% of everything screened.
WT yeast gro inh – growth inhibition of WT strain, primary screen, mitochondrial fusion inhibitor project, WT and mutant strains, chemical genetic. AID 1362, 2008. actives 2.1% (n = 190,000). mitochondrial fusion phenotypic screen. inhibition, % at 10 µM; in the data active = inhibition above about 58%; tested in S. cerevisiae
RAM network inh – inhibitors of the yeast RAM network, primary screen, dse1pr::URA3 reporter, 5-FOA selection; S. cerevisiae dse1pr::URA3 reporter, 5-FOA growth OD615, 2 d; analog-sensitive cbk1-as2 kinase mutant strain; actives 1.8% (n = 190,000); inhibition, % at 50 µM; AID 868, 2007;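 active = inhibition above a set limit, 3 SD over mean compound inhibition, cut at about 8.4% in these data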;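 note: 0% = DMSO-only wells with no growth and 100% = 10 µM 1-NA-PP1 full growth; inhibition rescues growth on 5-FOA so higher OD means more RAM inhibition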
BB579 growth dn – growth inhibitors of yeast BB579 in restrictive medium, primary screen, yeast lifespan-shortening project, S. cerevisiae; OD615, 48 h; inhibition, % at 10 µM; actives 0.51% (n = 140,000);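 active = inhibition above a set limit, 3 SD over the mean compound inhibition, cut at about 44% in these data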
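Test system: DeaD yeast strain BB579 / Buffer or medium: restrictive glucose-based CSMM-D medium / Doses: single 10 µM dose / Schedule: 4 h cell preincubation, 48 h compound exposure, 30 °C humidified / Technique: culture absorbance at 615 nm / Controls: amphotericin B positive control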
Yeast life ext – compounds extending yeast replicative lifespan, primary screen, S. cerevisiae, OD615; actives 0.68% (n = 130,000); S. cerevisiae growth with nicotinamide; deaD strain in restrictive glucose medium; inhibition of the nicotinamide effect, % at 10 µM; AID 775, 2007;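 active = inhibition above a set limit, placed 3 SD over the median of all compounds, cut at about 26% in these data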;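 note: 0% = nicotinamide-treated wells and 100% = cells grown without nicotinamide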
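Buffer or medium: CSMM-D glucose medium, restrictive; test system: modified budding yeast, DeaD strain; compound: single dose 10 µM compound, 0.25% DMSO; schedule: culture preincubation 4 h, compound exposure 48 h, both 30 °C; detection: optical density (absorbance) at 615 nm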
The depositor's hits bear a star; / = no result given.

SMILES	WT yeast gro inh	RAM network inh	BB579 growth dn	Yeast life ext
O=C(C/C=N/OCc1ccc(Cl)cc1)c1cnc(-c2ccccc2)s1	-5	11*	-38	-18
CC(C)(C)n1nc(-c2ccc(Cl)cc2)c2c(N)ncnc21	3	-1	83*	-18
CCOC(=O)CN(C(=O)CSc1nnc2c(n1)[nH]c1c(C)cc(C)cc12)c1ccccc1	6	8.9*	-59	-8
Cc1cc(N2CCOCC2)ccc1/C=C\[N+](=O)[O-]	1	-1	9	34*
CCOc1ccc(-c2[nH]ncc2-c2csc(C)n2)c(O)c1	-7	3	-12	0
OCC1(Cc2ccc(Cl)cc2)CCN(Cc2ccc(Oc3ncccn3)cc2)CC1	-7	1	/	/
Cc1cccc(N=Nc2ccc(O)c3ncccc23)c1	65*	5	91*	-2
CCN1C(=O)/C(=C/c2cccs2)S/C1=N\S(=O)(=O)c1ccc(C)cc1	13	5	-15	-1
CC(NC(=O)/C(C#N)=C/c1cn[nH]c1-c1ccccc1)c1ccccc1 (centres undefined)	3	3	-9	-8
CN1CCN(CCC(=O)N2c3ccccc3Sc3ccc(C(F)(F)F)cc32)CC1	9	0	-42	2
COc1cccc2c(=O)c3ccoc3n(C)c12	1	1	/	/
CN1CCN(/N=C/c2cccc(Cl)c2Cl)CC1	8	1	-40	30*
COCCN(C(=O)C1CC1)c1nnc(-c2cccc(C)c2)s1	14	3	-31	-8
CCCc1cc(-c2nc(N)ncc2-c2csc(C)n2)c(O)cc1OC	26	-1	/	/
O=[N+]([O-])c1cc(S(=O)(=O)N2CCCCCC2)ccc1F	48	2	-7	66*
CCOC(=O)N1CCN(S(=O)(=O)c2ccc(C)cc2)C1c1ccccc1 (centres undefined)	-5	3	-25	5
O=C(CSCc1c(F)cccc1Cl)NCc1cccnc1	-10	0	-21	2
C=CCc1ccccc1OCC(=O)N/N=C/c1ccc(OC(C)=O)cc1OC(C)=O	-5	-1	-18	6
Cc1cccc(-c2oc(C)c(C)[n+]2[O-])c1	-1	1	-30	-3
CCC(=O)N1CCN(c2cc(N3CCN(C)CC3)c(F)cc2[N+](=O)[O-])CC1	9	0	-8	10
CCOCCCNC(=O)NC(=O)CN1CCN(S(=O)(=O)c2ccc3c(c2)OCCO3)CC1	-22	1	/	/
Cc1cc(C)n(CCc2nc(-c3ccc(-c4ccccc4)cc3)cs2)n1	18	8.7*	-45	1
COCc1nc2ccccc2n1Cc1ccccc1C	7	1	/	/
Cc1cccc(C(=O)Nc2nc(C)c(C(=O)Nc3ccc4c(c3)CCC4)s2)c1	11	8.6*	-42	-16
O=C(/C=C/c1ccc(Cl)cc1Cl)N1CCN(c2ccc([N+](=O)[O-])c(N3CCOCC3)c2)CC1	10	3	-4	1
SMILES	WT yeast gro inh	RAM network inh	BB579 growth dn	Yeast life ext
COc1ccc(/C=N/Nc2ccc(C(F)(F)F)cc2[N+](=O)[O-])cc1O	13	10*	-59	2
Cc1[nH]n(C(N)=S)c(=O)c1N=Nc1ccc2ccccc2c1	66*	1	/	/
O=C(COC(=O)Cc1ccc(Cl)cc1Cl)Nc1ccc(OC(F)F)cc1	30	10*	-8	-7
Brc1cnc(N2CCCCC2)nc1N1CCOCC1	59*	2	-6	-7
CCn1c(O)c(/C=C/C=C/C=Nc2ccccc2)sc1=S	-1	2	/	/
Cc1ccc(C)c(OCCn2cc(/C=C(/C#N)C(=O)NCC3CCCO3)c3ccccc32)c1 (centres undefined)	23	8.8*	-19	-3
c1ccc(C(c2ccccc2)c2nc(-c3cccnc3)no2)cc1	86*	1	21	-5
CCN(CC)S(=O)(=O)c1cccc(NC(=O)C(=O)c2c(-c3ccccc3)cc3ccccn23)c1	18	9.9*	-85	9
CC(=O)N1CCCc2cc(S(=O)(=O)NCCC3=CCCCC3)ccc21	-8	-1	14	-22
COc1ccc(N(CC(=O)NCCSCc2ccco2)S(=O)(=O)c2ccccc2)cc1	10	9.3*	/	/
Cn1c(NNC(=O)c2cccc3ccccc23)cc(=O)n(C)c1=O	-13	1	/	/
COc1ccc(-c2nc(-c3ccncc3)no2)cc1OC	26	1	-16	-25
CCCOC(=O)CSc1nc(N)c(C#N)c(-c2ccco2)c1C#N	-10	9.3*	-52	/
COc1ccc([C@H]2[C@H](C(=O)OC(C)(C)C)N3N=Cc4ccccc4C3C23C(=O)c2ccccc2C3=O)c(OC)c1 (some centres undefined)	0	9.3*	-12	7
Cc1cc(C)c2nc(C(F)(F)F)nc(N3CC(C)OC(C)C3)c2c1 (centres undefined)	77*	4	-18	-16
CN(C)/N=C/c1c(O)ccc2ccccc12	-14	-1	9	-18
CCNc1nc(NCC)nc(SCCOC(=O)COc2ccc(Cl)cc2Cl)n1	77*	0	-43	-7
CSc1ncccc1C(=O)OCC(=O)NC(C)C	-14	2	/	/
COc1ccccc1N1C[C@@H]2C[C@@H](c3ccco3)N3CCC[C@@]23C1=O	6	1	/	/
O=C(Nc1cccc(C(F)(F)F)c1)n1cc(-c2ccccn2)c(N2CCOCC2)n1	77*	2	/	/
Brc1ccc(-c2ccc(/C=N/Nc3nc(N4CCOCC4)nc(N4CCOCC4)n3)o2)cc1	12	1	/	/
COc1ccccc1NC(CC(=O)c1ccccc1)C(=O)OCC(=O)c1ccc(F)cc1 (centres undefined)	17	11*	-31	0
Cc1sc(NC(=O)c2ccccc2)c(C(c2ccc(Cl)cc2)N2CCN(CCO)CC2)c1C (centres undefined)	91*	1	-13	7
CN1CCN(Cc2c(O)ccc3occ(C(=O)c4ccccc4)c23)CC1	11	-1	-60	2
COc1ccc(-n2nc(C#N)c(Cl)cc2=O)cc1	67*	-1	/	/
SMILES	WT yeast gro inh	RAM network inh	BB579 growth dn	Yeast life ext
CC1(C(=O)NCCCNc2ncc(C(F)(F)F)cc2Cl)C=CCN1C(=O)c1ccccc1 (centres undefined)	6	2	-37	7
Cc1cc(-c2cc(-c3ccc(Cl)cc3)nc(N)c2C#N)co1	4	3	-29	-25
CCOCCCNC(=S)N1CCCN(c2nc3cc(C)ccc3cc2C#N)CC1	28	5	/	/
C=CCSc1nc(N)c(C(=O)Nc2ccccc2)cc1C#N	16	9.8*	7	-4
NC(N)=Nc1nc(C2COc3ccccc3O2)cs1 (centres undefined)	16	1	-24	0
CSc1ccccc1NC(=O)c1cc(-c2cccnc2)nc2ccc(Br)cc12	1	0	/	/
O=C(COc1ccccc1)NCCc1cn2ccsc2n1	-7	-1	10	-11
CCn1ncc(C2=NOC(C(=O)NCc3ccccc3)C2)c1C (centres undefined)	-7	3	-13	-6
COc1ccc(/C=C/C(=O)N2CCN(S(=O)(=O)c3ccccc3)CC2)cc1OC	31	0	/	/

Bioassay records (PubChem BioAssay)
